Measurements taken from publication PMC10952047 (iScience, 2024).
No end group written: not given here.

Biological target: T1, CKR-1 (Caenorhabditis elegans, UniProt P91487)
T1 sequence (P91487 1-421): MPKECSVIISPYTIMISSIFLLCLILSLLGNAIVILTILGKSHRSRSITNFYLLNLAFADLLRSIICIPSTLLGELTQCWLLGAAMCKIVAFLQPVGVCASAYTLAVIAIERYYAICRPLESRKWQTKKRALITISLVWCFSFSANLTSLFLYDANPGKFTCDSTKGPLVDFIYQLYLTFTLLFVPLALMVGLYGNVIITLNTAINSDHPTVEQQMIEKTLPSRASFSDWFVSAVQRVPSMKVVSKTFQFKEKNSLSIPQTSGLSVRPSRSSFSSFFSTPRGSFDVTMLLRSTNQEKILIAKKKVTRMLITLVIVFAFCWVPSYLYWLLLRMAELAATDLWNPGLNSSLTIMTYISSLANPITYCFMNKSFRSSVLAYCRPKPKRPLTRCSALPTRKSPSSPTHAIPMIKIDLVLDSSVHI
Type: cell-based, C. elegans
Summary of the method: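 CKR-1 cDNA cloned into pGH19, and 50 ng sense cRNA injected per oocyte. Oocytes kept 2-3 days at 18°C in ND96. TEVC at -80 mV with 3 M KCl electrodes. Perfusion switched from ND96 to high-K+ bath (96 mM KCl, pH 7.3) to read […] Ca2+-gated Cl- currents evoked by synthetic peptide. Washout in high-K+, then ND96.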

Substance: DYRPLQF-NH2 [NLP-12a]
- EC50: 0.0265 µM
- EC50 of NLP-12a relative to NLP-18a (ratio of EC50 values, X. laevis oocytes expressing CKR-1): approximately twice that of NLP-18a
